Here are results for 7 compounds from PMC3329777 (The Journal of Organic Chemistry, 2010).

Series [1] can be described thus: Decomposition of polysulfanes with hydroxide ion, monitored by HPLC. It is filed as physicochemical. The following applies: 6A-F 2.5 mM, methanol/water 99.9:0.1, after 1 hr. The procedure, abridged:
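Test polysulfane mixture (2.5 mM) with acetanilide internal standard (0.25 mM) was treated with NaOH (0.625, 1.25, 1.875 or 2.5 mM) in methanol. After 1 h of equilibration, samples were analysed by reversed-phase C18 HPLC at 1 mL/min, rt, with UV at 254 nm. Elution used a methanol/water gradient of 15→95% methanol over 30 min, held 15 min.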

The conditions of series [2]: cited from earlier work.
Series [3] is described as follows: Intrinsic solubility determination. It is filed as physicochemical.
The next series deals with PC3 (prostate) cells. The experiment in a line: Cell proliferation assay. It is filed as cell-based, human. The procedure, abridged: (§1)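 DU145, PC3 and MDA-MB-231 lines only. Cells came from ATCC frozen stocks. PC3 was grown in F12K, DU145 and MDA-MB-231 in DMEM, all with 10% FBS plus penicillin/streptomycin. Equal cell numbers were seeded and held at 37 °C, 5% CO2 until log phase. Medium was then replaced with test compound (0–30 μM) for 48 h, then removed and plates frozen at -80 °C. After thawing to rt, CyQuant reagent was added and fluorescence read at 485/530 nm. Eight replicates per concentration; values are cell-number increase versus untreated controls, mean ± SE.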

Series [4] concerns PC3, DU145, MDA-MB-231 and Jurkat cells. Kind of series: Antiproliferative activity against four human tumor cell lines. It is filed as cell-based.
The test system of series [5] is Jurkat (T-cell leukemia) cells. Kind of series: MTS cytotoxicity assay, Jurkat cells. Type of series: cell-based. To be noted: Homo sapiens, 24 h, read-out: IC50 Jurkat. The procedure, abridged:
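Jurkat line: cells were kept in RPMI-1640 with 10% fetal bovine serum and penicillin-streptomycin (100 U/mL / 100 μg/mL) at 37 °C, humidified 5% CO2. They were seeded at 2,000 cells/well in 96-well plates. After 24 h they were exposed to a range of test compound concentrations for […]. Growth was measured by MTS reagent with absorbance at 490 nm, expressed relative to compound-free controls, mean ± SE.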

In a further series the test system is DU145 (prostate) cells. Kind of series: Cell proliferation assay. Type of series: cell-based, human. The procedure, abridged:
as §1

Series [6] deals with MDA-MB-231 (breast) cells. The experiment in a line: Cell proliferation assay. It is filed as cell-based, human. The gist of the method:
as §1

The nature of series [7]: Ethanethiol-induced desulfuration. Type of series: physicochemical.
Where [8] appears, read: room temperature, equilibrium time 24 h, average of three measurements.

The structures appear in SMILES notation. In brackets after ≈: the same amount, converted by molar mass. Like-named read-outs stand apart in the source and are kept apart here.

In the case of `COCCOCCOCCNC(=O)c1ccc2ssssssc2c1` [Compound 6D, N-(2-(2-(2-methoxyethoxy)ethoxy)ethyl)benzo[g][1,2,3,4,5,6]hexathiocine-8-carboxamide], the “Polysulfanes and elemental sulfur distribution (HPLC, internal standard = 100)” value was 2.3 in series [1] (0.25 hydroxide ion equivalents), 2.1 in series [1] (0.5 hydroxide ion equivalents), 1.8 in series [1] (0.75 hydroxide ion equivalents) and 1.5 in [1] (1.0 hydroxide ion equivalents).
Consider `COCCOCCOCCNC(=O)c1ccc2c(c1)SSSSSSSSS2` [Compound 6F, N-(2-(2-(2-Methoxyethoxy)ethoxy)ethyl)benzo[j][1,2,3,4,5,6,7,8,9]nonathiacyclo-undecine-11-carboxamide], for which the “Polysulfanes and elemental sulfur distribution (HPLC, internal standard = 100)” value in series [1] (0.25 hydroxide ion equivalents) is given as 2.1; in series [1] (0.5 hydroxide ion equivalents), 3.7; in series [1] (0.75 hydroxide ion equivalents), 3.8; in series [1] (1.0 hydroxide ion equivalents) it was 3.1.
On to `COCCOCCOCCNC(=O)c1ccc2c(c1)SSSSSSS2` [Compound 6E, N-(2-(2-(2-Methoxyethoxy)ethoxy)ethyl)benzo[h][1,2,3,4,5,6,7]heptathionine-9-carboxamide], for which the “Polysulfanes and elemental sulfur distribution (HPLC, internal standard = 100)” value in [1] (0.25 hydroxide ion equivalents) is listed as 3.0; in series [1] (0.5 hydroxide ion equivalents), 2.8; in [1] (0.75 hydroxide ion equivalents), 4.7; in series [1] (1.0 hydroxide ion equivalents), 1.6.
For the compound `[S]` [Compound S8, Elemental sulfur], the Solubility in ethanol in [2] is recorded as 0.51 mg/mL (≈ 15.9 mM). Also, the results for the Solubility in water in [2] and in [3] (setting [8]) were 0.4 µg/mL (≈ 0.0125 mM) and 0.14 ± 0.02 µg/mL (≈ 0.00437 mM), respectively. The “Fold lower solubility by comparison to 6A-F” value in series [3] was ~ 50 fold. In [3] (setting [8]), this compound returned a Solubility in methanol of 0.33 ± 0.03 mg/mL (≈ 10.3 mM). Also, the “Polysulfanes and elemental sulfur distribution (HPLC, internal standard = 100)” value in series [1] (0.25 hydroxide ion equivalents) was 12.3; in [1] (0.5 hydroxide ion equivalents) it was 23.1; in series [1] (0.75 hydroxide ion equivalents) it was 26.7; in series [1] (1.0 hydroxide ion equivalents), 32.4.
With `Sc1ccccc1S` [1,2-Benzenedithiol], in the series on PC3 (prostate) cells (48 h), the “Effect on growth of PC3 cells” value is recorded as “stimulated the growth”. Also, in the series with PC3 (prostate) cells (48 h incubation, 0–30 μM, 96-well plates), the “IC50 PC-3” value is on record as “No effect”. For the same compound, the “Toxicity to the cancer cell lines (in words)” value in series [4] is “nontoxic”. Further, the IC50 is 60 µM in [5]; greater than 30 µM with DU145 (prostate) cells (Homo sapiens, DU-145, 48 h, read-out: IC50 DU145); greater than 30 µM in series [6] (Homo sapiens, MDA-MB-231, 48 h, read-out: IC50 MDA-MB-231). For the same compound, the “Inhibition of proliferation of DU145 cells” value with DU145 (prostate) cells (at concentrations of 10 μM and above, 48 h) is reported as ~ 40%. Moreover, the “Effect on proliferation of MDA-MB-231 cells” value in [6] (48 h) is “minimal effect”.
For the compound `COCCOCCOCCNC(=O)c1ccc2c(c1)SSS2` [Compound 6A, N-(2-(2-(2-Methoxyethoxy)ethoxy)ethyl)benzo[d][1,2,3]trithiole-5-carboxamide], the “Polysulfanes and elemental sulfur distribution (HPLC, internal standard = 100)” value in series [1] (0.25 hydroxide ion equivalents) was determined as 10.9; in series [1] (0.5 hydroxide ion equivalents), 13.2; in series [1] (0.75 hydroxide ion equivalents) it was 14.2; in series [1] (1.0 hydroxide ion equivalents), 14.2.
In the case of `COCCOCCOCCNC(=O)c1ccc2c(c1)SSSSS2` [Compound 6C, N-(2-(2-(2-Methoxyethoxy)ethoxy)ethyl)benzo[f][1,2,3,4,5]pentathiepine-7-carboxamide], the “Time of ethanethiol-induced desulfuration” value in series [7] (in aqueous methanol) is ~ 2 min; in series [7] (in benzene) it was 4 h. Further, the “Polysulfanes and elemental sulfur distribution (HPLC, internal standard = 100)” value in series [1] (0.25 hydroxide ion equivalents) stood at 362.4; in series [1] (0.5 hydroxide ion equivalents) it was 289.2; in [1] (0.75 hydroxide ion equivalents) it was 222.9; in [1] (1.0 hydroxide ion equivalents), 163.9.
